We go through eleven compounds from ChEMBL document CHEMBL3526073, “Hydralazine as a selective probe inactivator of aldehyde oxidase in human hepatocytes: estimation of the contribution of aldehyde oxidase to metabolic clearance” (Drug Metab Dispos, 2012).

Series [1] is described as follows: Drug level in cryopreserved human hepatocytes assessed as CYP450-mediated metabolite formation treated with 20 uM of zaleplon after 30 mins by LC-MS/MS analysis. In kind it is ADME, cell-based, Hepatocyte. Particulars: 0.5 h. The procedure, abridged: (§1)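 Pooled cryopreserved human hepatocytes (five-donor pool, viability >80%) in Williams E medium, preincubated 30 min at 37°C under O2/CO2 (95/5). Zaleplon 20 μM final, with hydralazine 0–200 μM or 1-aminobenzotriazole 0–1.5 mM co-added, incubated 30 min. Reaction stopped with cold acetonitrile containing internal standard. Oxozaleplon (AO product) and desethylzaleplon (CYP product) measured by LC-MS/MS and expressed as percent of control.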

Series [2] has as its target T1, Aldehyde oxidase (Homo sapiens, UniProt Q06278).
T1 sequence (Q06278 whole entry): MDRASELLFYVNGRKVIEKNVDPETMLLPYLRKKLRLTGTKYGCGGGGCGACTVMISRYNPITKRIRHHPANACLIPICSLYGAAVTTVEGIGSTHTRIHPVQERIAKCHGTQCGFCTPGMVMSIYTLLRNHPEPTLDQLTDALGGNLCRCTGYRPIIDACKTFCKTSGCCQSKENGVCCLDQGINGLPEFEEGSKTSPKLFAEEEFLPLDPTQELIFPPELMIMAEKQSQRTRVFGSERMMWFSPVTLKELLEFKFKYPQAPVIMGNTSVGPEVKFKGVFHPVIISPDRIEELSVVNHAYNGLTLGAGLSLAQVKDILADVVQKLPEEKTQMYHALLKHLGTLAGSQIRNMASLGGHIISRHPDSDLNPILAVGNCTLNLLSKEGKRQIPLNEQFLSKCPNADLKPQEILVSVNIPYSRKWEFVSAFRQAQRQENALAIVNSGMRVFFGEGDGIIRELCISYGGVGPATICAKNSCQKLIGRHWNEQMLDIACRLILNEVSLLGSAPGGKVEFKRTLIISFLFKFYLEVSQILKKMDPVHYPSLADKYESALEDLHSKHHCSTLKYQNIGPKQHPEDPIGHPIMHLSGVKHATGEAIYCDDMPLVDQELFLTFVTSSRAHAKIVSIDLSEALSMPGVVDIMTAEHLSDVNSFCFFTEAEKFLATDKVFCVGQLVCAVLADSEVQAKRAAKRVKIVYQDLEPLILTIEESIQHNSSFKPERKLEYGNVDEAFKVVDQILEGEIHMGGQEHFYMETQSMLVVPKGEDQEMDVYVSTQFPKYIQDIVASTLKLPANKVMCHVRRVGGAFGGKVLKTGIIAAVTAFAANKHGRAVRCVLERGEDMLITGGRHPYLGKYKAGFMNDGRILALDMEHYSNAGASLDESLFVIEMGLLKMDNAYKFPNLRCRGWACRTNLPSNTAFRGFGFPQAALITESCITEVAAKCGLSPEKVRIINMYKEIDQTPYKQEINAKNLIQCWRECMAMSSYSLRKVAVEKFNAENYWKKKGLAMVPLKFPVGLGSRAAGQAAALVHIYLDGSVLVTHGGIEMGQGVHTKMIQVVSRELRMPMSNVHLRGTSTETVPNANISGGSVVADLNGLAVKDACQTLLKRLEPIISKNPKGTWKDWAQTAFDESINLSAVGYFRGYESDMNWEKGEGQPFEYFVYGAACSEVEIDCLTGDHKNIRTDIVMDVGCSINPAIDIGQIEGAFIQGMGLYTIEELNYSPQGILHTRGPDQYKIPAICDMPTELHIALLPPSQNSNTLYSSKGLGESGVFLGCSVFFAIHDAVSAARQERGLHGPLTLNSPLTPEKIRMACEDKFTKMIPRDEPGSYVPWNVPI
Particulars: hepatocytes, 2 h, 10 µM.

In series [3] the target is T1, Aldehyde oxidase. Particulars: hepatocytes, 2 h, 10 µM. The source holds these as a separate data set.
The target in series [4] is T2, CYP1A2 (Homo sapiens, UniProt P05177).
T2 sequence (P05177 whole entry): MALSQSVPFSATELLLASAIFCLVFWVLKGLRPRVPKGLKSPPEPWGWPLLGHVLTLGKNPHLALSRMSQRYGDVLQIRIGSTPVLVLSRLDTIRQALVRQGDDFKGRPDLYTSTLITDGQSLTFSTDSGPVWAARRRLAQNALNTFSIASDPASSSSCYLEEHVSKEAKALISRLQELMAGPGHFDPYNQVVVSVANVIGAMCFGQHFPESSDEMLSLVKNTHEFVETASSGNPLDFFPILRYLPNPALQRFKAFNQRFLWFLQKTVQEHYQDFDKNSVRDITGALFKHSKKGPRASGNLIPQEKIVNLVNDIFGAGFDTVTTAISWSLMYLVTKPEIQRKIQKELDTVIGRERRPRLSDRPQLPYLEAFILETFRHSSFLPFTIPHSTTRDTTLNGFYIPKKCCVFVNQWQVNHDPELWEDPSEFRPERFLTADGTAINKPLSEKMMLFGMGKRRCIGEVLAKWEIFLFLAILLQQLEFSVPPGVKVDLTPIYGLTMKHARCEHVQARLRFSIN
Description: Inhibition of CYP1A2 in human liver microsomes assessed as residual activity using phenacetin as substrate at 50 uM relative to control. Particulars: probe phenacetin. (Liver microsomes are vesicles of endoplasmic reticulum, rich in cytochrome P450 enzymes.)

Series [5] addresses T3, CYP2C8 (Homo sapiens, UniProt P10632).
T3 sequence (P10632 whole entry): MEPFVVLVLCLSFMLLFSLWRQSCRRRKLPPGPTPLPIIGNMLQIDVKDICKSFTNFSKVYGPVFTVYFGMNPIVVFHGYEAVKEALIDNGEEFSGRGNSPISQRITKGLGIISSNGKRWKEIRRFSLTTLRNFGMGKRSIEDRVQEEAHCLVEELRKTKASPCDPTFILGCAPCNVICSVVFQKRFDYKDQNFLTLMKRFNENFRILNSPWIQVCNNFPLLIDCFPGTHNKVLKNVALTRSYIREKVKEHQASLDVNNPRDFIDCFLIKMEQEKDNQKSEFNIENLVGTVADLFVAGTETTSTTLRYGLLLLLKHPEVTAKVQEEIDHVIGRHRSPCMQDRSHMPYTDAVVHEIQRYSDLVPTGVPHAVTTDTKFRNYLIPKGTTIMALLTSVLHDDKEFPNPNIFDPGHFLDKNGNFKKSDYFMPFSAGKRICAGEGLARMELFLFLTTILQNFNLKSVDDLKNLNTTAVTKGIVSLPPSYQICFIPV
Description: Inhibition of CYP2C8 in human liver microsomes assessed as residual activity using paclitaxel as substrate at 50 uM relative to control. Particulars: probe paclitaxel.

Series [6] concerns the target T4, CYP2C9 (Homo sapiens, UniProt P11712). In words: Inhibition of CYP2C9 in human liver microsomes assessed as residual activity using diclofenac as substrate at 50 uM relative to control. Particulars: probe diclofenac.
Series [7] deals with T5, CYP2C19 (Homo sapiens, UniProt P33261). Description: Inhibition of CYP2C19 in human liver microsomes assessed as residual activity using S-mephenytoin as substrate at 50 uM relative to control. Particulars: probe S-mephenytoin.
The target in series [8] is T6, CYP2D6 (Homo sapiens, UniProt P10635). In words: Inhibition of CYP2D6 in human liver microsomes assessed as residual activity using dextromethorphan as substrate at 50 uM relative to control. Particulars: probe dextromethorphan.
Series [9] has as its target T7, CYP3A (Homo sapiens, UniProt P08684+P20815+P24462+Q9HB55). In words: Inhibition of CYP3A in human liver microsomes assessed as residual activity using midazolam as substrate at 50 uM relative to control. Particulars: probe midazolam.
Series [10] concerns the target T2, CYP1A2. In words: in vitro. Particulars: liver microsomes, probe phenacetin.
The target in series [11] is T3, CYP2C8. In words: in vitro. Particulars: liver microsomes, probe paclitaxel.
In series [12] the target is T4, CYP2C9. In words: in vitro. Particulars: liver microsomes, probe diclofenac.
Series [13] has as its target T5, CYP2C19. In words: in vitro. Particulars: liver microsomes, probe S-mephenytoin.
For series [14], the target named is T6, CYP2D6. In words: in vitro. Particulars: liver microsomes, probe dextromethorphan.
The target of series [15] is T7, CYP3A. Description: in vitro. Particulars: liver microsomes, probe midazolam.
Series [16] in a line: Drug metabolism in cryopreserved human hepatocytes assessed as CYP450-mediated formation of desethylzaleplon at 20 uM after 30 mins by LC-MS/MS analysis in presence of 25 uM of hydralazine. Particulars: 0.5 h. The class given is ADME, cell-based, Hepatocyte. The procedure, abridged:
as §1

Series [17] is described as follows: Drug metabolism in cryopreserved human hepatocytes assessed as CYP450-mediated formation of desethylzaleplon at 20 uM after 30 mins by LC-MS/MS analysis in presence of 50 uM hydralazine. Particulars: 0.5 h. In kind it is ADME, cell-based, Hepatocyte. The procedure, abridged:
as §1

For series [18], the target named is T1, Aldehyde oxidase. Description: Drug metabolism in cryopreserved human hepatocytes assessed as aldehyde oxidase-mediated formation of oxozaleplon at 20 uM after 30 mins by LC-MS/MS analysis in presence of 1.5 mM of 1-aminobenzotriazole. The class given is ADME, cell-based, Hepatocyte. Particulars: 0.5 h. The procedure, abridged:
as §1

Series [19] has as its target T1, Aldehyde oxidase. Description: Inhibition of aldehyde oxidase in human liver cytosol assessed as production of oxozoniporide.
Series [20] has as its target T1, Aldehyde oxidase. Description: Drug metabolism in cryopreserved human hepatocytes assessed as aldehyde oxidase-mediated formation of oxozaleplon at 20 uM after 30 mins by LC-MS/MS analysis. In kind it is ADME, cell-based, Hepatocyte. Particulars: 0.5 h. The method, boiled down:
as §1

Series [21] in a line: Drug metabolism in cryopreserved human hepatocytes assessed as CYP450-mediated formation of desethylzaleplon at 20 uM after 30 mins by LC-MS/MS analysis. The class given is ADME, cell-based, Hepatocyte. Particulars: 0.5 h. The procedure, abridged:
as §1

Series [22] concerns the target T1, Aldehyde oxidase. In words: Drug metabolism in cryopreserved human hepatocytes assessed as aldehyde oxidase-mediated formation of oxozaleplon at 50 uM after 30 mins by LC-MS/MS analysis. The class given is ADME, cell-based, Hepatocyte. Particulars: 0.5 h.
Series [23] can be described thus: Drug metabolism in cryopreserved human hepatocytes assessed as CYP450-mediated formation of desethylzaleplon at 50 uM after 30 mins by LC-MS/MS analysis. The class given is ADME, cell-based, Hepatocyte. Particulars: 0.5 h.

T4 sequence (P11712 whole entry): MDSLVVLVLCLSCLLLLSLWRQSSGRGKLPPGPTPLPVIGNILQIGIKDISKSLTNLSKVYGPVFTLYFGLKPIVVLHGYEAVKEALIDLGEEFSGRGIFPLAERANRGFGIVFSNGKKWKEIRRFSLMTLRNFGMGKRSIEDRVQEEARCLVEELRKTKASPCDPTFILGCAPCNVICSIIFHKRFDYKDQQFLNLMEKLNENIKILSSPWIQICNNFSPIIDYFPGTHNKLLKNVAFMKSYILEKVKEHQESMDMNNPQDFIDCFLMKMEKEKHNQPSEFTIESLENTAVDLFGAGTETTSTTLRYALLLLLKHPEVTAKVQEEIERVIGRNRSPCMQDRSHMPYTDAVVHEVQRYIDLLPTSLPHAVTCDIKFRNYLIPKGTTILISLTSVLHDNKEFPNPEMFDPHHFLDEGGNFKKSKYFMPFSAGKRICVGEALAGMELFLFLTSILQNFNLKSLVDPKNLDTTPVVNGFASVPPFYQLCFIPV
T5 sequence (P33261 whole entry): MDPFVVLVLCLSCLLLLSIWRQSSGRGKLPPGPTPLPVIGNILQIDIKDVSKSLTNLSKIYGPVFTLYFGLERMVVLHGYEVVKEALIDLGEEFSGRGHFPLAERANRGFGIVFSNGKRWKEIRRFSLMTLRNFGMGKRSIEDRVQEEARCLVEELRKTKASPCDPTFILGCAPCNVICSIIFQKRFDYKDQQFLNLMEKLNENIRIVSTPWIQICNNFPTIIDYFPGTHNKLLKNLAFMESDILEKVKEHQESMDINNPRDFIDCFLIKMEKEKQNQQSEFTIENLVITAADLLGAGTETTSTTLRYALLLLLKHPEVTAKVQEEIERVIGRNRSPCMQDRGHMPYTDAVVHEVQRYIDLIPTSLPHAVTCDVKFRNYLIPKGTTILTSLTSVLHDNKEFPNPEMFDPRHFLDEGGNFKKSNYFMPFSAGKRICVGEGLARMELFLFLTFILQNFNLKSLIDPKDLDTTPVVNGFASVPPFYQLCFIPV
T6 sequence (P10635 whole entry): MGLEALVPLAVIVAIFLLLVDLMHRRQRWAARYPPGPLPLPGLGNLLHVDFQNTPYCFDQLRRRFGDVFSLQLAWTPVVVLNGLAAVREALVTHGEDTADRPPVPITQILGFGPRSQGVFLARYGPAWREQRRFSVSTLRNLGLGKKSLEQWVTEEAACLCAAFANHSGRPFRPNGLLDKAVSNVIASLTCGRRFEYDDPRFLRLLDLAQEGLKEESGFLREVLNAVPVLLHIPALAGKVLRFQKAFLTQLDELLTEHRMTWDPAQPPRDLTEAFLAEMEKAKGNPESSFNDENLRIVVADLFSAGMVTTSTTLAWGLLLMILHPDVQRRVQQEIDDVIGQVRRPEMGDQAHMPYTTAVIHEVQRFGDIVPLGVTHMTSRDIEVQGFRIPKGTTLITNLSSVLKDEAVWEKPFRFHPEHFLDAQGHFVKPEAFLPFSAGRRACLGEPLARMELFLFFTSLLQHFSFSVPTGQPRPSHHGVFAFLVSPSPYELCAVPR

Regarding `CC(=O)Nc1cccc(-c2ccnc3c(C#N)cnn23)c1`, in series [1], the Drug metabolism entry is “metabolite_detected”.
Consider `CN(C)CCNC(=O)c1cccc2cc3ccccc3nc12`, for which the results for the Fm at Aldehyde oxidase [2] and on Aldehyde oxidase [3] were 0.53 and 0.76, respectively.
As to `NNc1nncc2ccccc12` [HYDRALAZINE], the activity at 50 µM was 89% at CYP1A2 [4]; 95% on CYP2C8 [5]; 95% at CYP2C9 [6]; 90% on CYP2C19 [7]; 77% at CYP2D6 [8]; 76% on CYP3A [9]. For the same compound, the activity at 25 µM on CYP1A2 [10] came out at 100%; at CYP2C8 [11] it was 108%; on CYP2C9 [12], 105%; at CYP2C19 [13], 103%; on CYP2D6 [14], 92%; at CYP3A [15] it was 98%.
Regarding `CCNC(=O)OC1CCN(c2nncc3cc(OC)c(OC)cc23)CC1` [CARBAZERAN], the figures for the Fm at Aldehyde oxidase [2] and at Aldehyde oxidase [3] were 0.49 and 0.55, respectively.
`CC[C@H]1OC(=O)[C@H](C)C(=O)[C@H](C)[C@@H](O[C@@H]2O[C@H](C)C[C@H](N(C)C)[C@H]2O)[C@](C)(OC)C[C@@H](C)C(=O)[C@H](C)[C@H]2N(C3CN([C@H](C)c4ccnc5ncccc45)C3)C(=O)O[C@]12C`: on Aldehyde oxidase [3], the Fm is recorded as 0.61.
On the same count and under the same terms, next, `Nc1nc(OCc2ccccc2)c2[nH]cnc2n1` [6-O-BENZYLGUANINE]: 0.83; `COc1ccc2c(c1)[C@]13CCCC[C@@H]1[C@H](C2)N(C)CC3` [DEXTROMETHORPHAN]: 0.39.
On to `N=C(N)NC(=O)c1cnn(-c2cccc3ncccc23)c1C1CC1` [ZONIPORIDE], for which the Fm came out at 0.64 on Aldehyde oxidase [2] and 0.55 on Aldehyde oxidase [3].
The matching figures for `Cc1ncc2n1-c1ccc(Cl)cc1C(c1ccccc1F)=NC2` [MIDAZOLAM]: 0.08 and 0.05.
One may read the Ki as the equilibrium dissociation constant of an inhibitor or competing ligand from its target. A word on the kinact: it is the maximal first-order rate at which the target is inactivated. On to `CCN(C(C)=O)c1cccc(-c2ccnc3c(C#N)cnn23)c1` [ZALEPLON], for which the Drug metabolism entry in [16] is given as “metabolite_detected”; in series [17] it was “metabolite_not_detected”; on Aldehyde oxidase [18], “metabolite_detected”; on Aldehyde oxidase [20] it was “metabolite_detected”; in series [21], “metabolite_detected”. The Ki on Aldehyde oxidase [19] turned out to be 83 µM. Further, the inactivation rate constant (kinact) at Aldehyde oxidase [19] (human, liver cytosol) is 0.00105 s⁻¹. Further, the Fm is 0.7 on Aldehyde oxidase [2] and 0.56 at Aldehyde oxidase [3].
For the compound `CCN(C(C)=O)c1cccc(-c2cc(=O)[nH]c3c(C#N)cnn23)c1`, the Drug metabolism result (on Aldehyde oxidase [22]; in series [23]) was “metabolite_not_detected” throughout.
